From ChEMBL document CHEMBL4196085, “Structure-guided design of potent and permeable inhibitors of MERS coronavirus 3CL protease that utilize a piperidine moiety as a novel design element” (Eur J Med Chem, 2018)

molecular target: Replicase polyprotein 1ab (Severe acute respiratory syndrome-related coronavirus, UniProt P0C6X7); assay: Inhibition of SARS coronavirus 3CL protease using Dabcyl-KTSAVLQ/SGFRKME-Edans as substrate incubated for 30 mins followed by substrate addition measured after 1 hr by FRET assay; conditions: not given
In short: (§1)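 Purified recombinant 3CLpro of FIPV, MERS-CoV or SARS-CoV was preincubated 30 min at 37 °C with serial compound dilutions or DMSO. Buffer: 20 mM HEPES pH 8, 200 mM NaCl, 0.4 mM EDTA, 60% glycerol, 6 mM DTT. Substrate was then added and fluorescence read 1 h later (ex 360/em 460 nm), minus no-protease background. IC50 came from variable-slope fits, at least two determinations.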

Structure (SMILES) | IC50 [nM]
CC(C)C[C@H](NC(=O)OC1(Cc2ccccc2)CCN(C(=O)OC(C)(C)C)CC1)C(=O)N[C@H](C=O)C[C@@H]1CCNC1=O | 5200
CC(C)C[C@H](NC(=O)OC1(Cc2ccccc2)CCN(C(=O)OC(C)(C)C)CC1)C(=O)N[C@@H](C[C@@H]1CCNC1=O)C(O)S(=O)(=O)O (some centres not stated) | 6300
CCOC(=O)N1CCC(OC(=O)N[C@@H](CC(C)C)C(=O)N[C@@H](C[C@@H]2CCNC2=O)C(O)S(=O)(=O)O)CC1 (some centres not stated) | 8800
CC(C)C[C@H](NC(=O)OC1CCN(C(=O)OC(C)(C)C)CC1)C(=O)N[C@@H](C[C@@H]1CCNC1=O)C(O)S(=O)(=O)O (some centres not stated) | 5100
CC(C)C[C@H](NC(=O)OC1(Cc2ccccc2)CCN(S(C)(=O)=O)CC1)C(=O)N[C@@H](C[C@@H]1CCNC1=O)C(O)S(=O)(=O)O (some centres not stated) | 4300
CC(C)C[C@H](NC(=O)OC1CCN(S(C)(=O)=O)CC1)C(=O)N[C@H](C=O)C[C@@H]1CCNC1=O | 28800
CCC1(OC(=O)N[C@@H](CC(C)C)C(=O)N[C@H](C=O)C[C@@H]2CCNC2=O)CCN(C(=O)OC(C)(C)C)CC1 | 5500
CC(C)C[C@H](NC(=O)OC1CCN(S(C)(=O)=O)CC1)C(=O)N[C@@H](C[C@@H]1CCNC1=O)C(O)S(=O)(=O)O (some centres not stated) | 42100
CC(C)C[C@H](NC(=O)OC1CCN(C(=O)OC(C)(C)C)CC1)C(=O)N[C@H](C=O)C[C@@H]1CCNC1=O | 2100
CC(C)C[C@H](NC(=O)OC1(Cc2ccccc2)CCN(S(C)(=O)=O)CC1)C(=O)N[C@H](C=O)C[C@@H]1CCNC1=O | 3900
CCC1(OC(=O)N[C@@H](CC(C)C)C(=O)N[C@@H](C[C@@H]2CCNC2=O)C(O)S(=O)(=O)O)CCN(C(=O)OC(C)(C)C)CC1 (some centres not stated) | 4100
CCOC(=O)N1CCC(OC(=O)N[C@@H](CC(C)C)C(=O)N[C@H](C=O)C[C@@H]2CCNC2=O)CC1 | 3200

test system: Middle East respiratory syndrome-related coronavirus; assay: Antiviral activity against Middle East respiratory syndrome-related coronavirus infected in African green monkey Vero81 cells assessed as reduction in viral titer after 48 hrs; type: functional, organism-based; conditions: not given

Structure (SMILES) | EC50 [nM]
CC(C)C[C@H](NC(=O)OC1(Cc2ccccc2)CCN(C(=O)OC(C)(C)C)CC1)C(=O)N[C@@H](C[C@@H]1CCNC1=O)C(O)S(=O)(=O)O (some centres not stated) | 800
CC(C)C[C@H](NC(=O)OC1CCN(C(=O)OC(C)(C)C)CC1)C(=O)N[C@@H](C[C@@H]1CCNC1=O)C(O)S(=O)(=O)O (some centres not stated) | 500

test system: Feline infectious peritonitis virus; assay: Antiviral activity against Feline infectious peritonitis virus infected in […] cells assessed as reduction in viral titer after 48 hrs; type: functional, organism-based; conditions: Alphacoronavirus 1, 48 h

Structure (SMILES) | EC50 [nM]
CC(C)C[C@H](NC(=O)OC1(Cc2ccccc2)CCN(C(=O)OC(C)(C)C)CC1)C(=O)N[C@@H](C[C@@H]1CCNC1=O)C(O)S(=O)(=O)O (some centres not stated) | 100
CC(C)C[C@H](NC(=O)OC1CCN(C(=O)OC(C)(C)C)CC1)C(=O)N[C@@H](C[C@@H]1CCNC1=O)C(O)S(=O)(=O)O (some centres not stated) | 1500

molecular target: Replicase polyprotein 1ab (Feline coronavirus (strain FIPV WSU-79/1146) (FCoV), UniProt Q98VG9); assay: Inhibition of Feline infectious peritonitis virus 3CL protease using Dabcyl-KTSAVLQ/SGFRKME-Edans as substrate incubated for 30 mins followed by substrate addition measured after 1 hr by FRET assay; conditions: not given; in short: as §1
Sequence (Q98VG9 2904-3205 limits assumed): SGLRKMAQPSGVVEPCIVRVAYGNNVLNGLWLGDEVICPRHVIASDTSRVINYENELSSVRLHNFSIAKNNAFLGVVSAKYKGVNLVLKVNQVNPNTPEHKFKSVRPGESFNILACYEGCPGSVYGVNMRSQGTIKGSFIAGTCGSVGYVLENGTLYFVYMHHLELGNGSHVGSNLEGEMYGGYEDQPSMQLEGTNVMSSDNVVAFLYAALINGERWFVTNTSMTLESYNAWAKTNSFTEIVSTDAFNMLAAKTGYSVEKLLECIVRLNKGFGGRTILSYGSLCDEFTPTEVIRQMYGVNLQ

Structure (SMILES) | IC50 [nM]
CC(C)C[C@H](NC(=O)OC1(Cc2ccccc2)CCN(C(=O)OC(C)(C)C)CC1)C(=O)N[C@H](C=O)C[C@@H]1CCNC1=O | 1600
CC(C)C[C@H](NC(=O)OC1(Cc2ccccc2)CCN(C(=O)OC(C)(C)C)CC1)C(=O)N[C@@H](C[C@@H]1CCNC1=O)C(O)S(=O)(=O)O (some centres not stated) | 2100
CCOC(=O)N1CCC(OC(=O)N[C@@H](CC(C)C)C(=O)N[C@@H](C[C@@H]2CCNC2=O)C(O)S(=O)(=O)O)CC1 (some centres not stated) | 1100
CC(C)C[C@H](NC(=O)OC1CCN(C(=O)OC(C)(C)C)CC1)C(=O)N[C@@H](C[C@@H]1CCNC1=O)C(O)S(=O)(=O)O (some centres not stated) | 2400
CC(C)C[C@H](NC(=O)OC1(Cc2ccccc2)CCN(S(C)(=O)=O)CC1)C(=O)N[C@@H](C[C@@H]1CCNC1=O)C(O)S(=O)(=O)O (some centres not stated) | 1100
CC(C)C[C@H](NC(=O)OC1CCN(S(C)(=O)=O)CC1)C(=O)N[C@H](C=O)C[C@@H]1CCNC1=O | 3500
CCC1(OC(=O)N[C@@H](CC(C)C)C(=O)N[C@H](C=O)C[C@@H]2CCNC2=O)CCN(C(=O)OC(C)(C)C)CC1 | 5500
CC(C)C[C@H](NC(=O)OC1CCN(S(C)(=O)=O)CC1)C(=O)N[C@@H](C[C@@H]1CCNC1=O)C(O)S(=O)(=O)O (some centres not stated) | 2300
CC(C)C[C@H](NC(=O)OC1CCN(C(=O)OC(C)(C)C)CC1)C(=O)N[C@H](C=O)C[C@@H]1CCNC1=O | 800
CC(C)C[C@H](NC(=O)OC1(Cc2ccccc2)CCN(S(C)(=O)=O)CC1)C(=O)N[C@H](C=O)C[C@@H]1CCNC1=O | 800
CCC1(OC(=O)N[C@@H](CC(C)C)C(=O)N[C@@H](C[C@@H]2CCNC2=O)C(O)S(=O)(=O)O)CCN(C(=O)OC(C)(C)C)CC1 (some centres not stated) | 6700
CCOC(=O)N1CCC(OC(=O)N[C@@H](CC(C)C)C(=O)N[C@H](C=O)C[C@@H]2CCNC2=O)CC1 | 1300

test system: not listed separately; assay: Cytotoxicity against mouse CCL-9.1 assessed as reduction in cell viability after 72 hrs by CytoTox 96 nonradioactive cytotoxicity assay; conditions: CCL-9.1 cells
In short: (§2)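 Confluent Vero81, CRFK or CCL9.1 cells were exposed to compound at 1–100 μM for 72 h. Cytotoxicity was read with the CytoTox 96 nonradioactive kit. CC50 was taken as the dose giving 50% cell death, averaged over at least two determinations.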

Structure (SMILES) | CC50 at 72 h [nM]
CC(C)C[C@H](NC(=O)OC1(Cc2ccccc2)CCN(C(=O)OC(C)(C)C)CC1)C(=O)N[C@@H](C[C@@H]1CCNC1=O)C(O)S(=O)(=O)O (some centres not stated) | > 100000
CC(C)C[C@H](NC(=O)OC1CCN(C(=O)OC(C)(C)C)CC1)C(=O)N[C@@H](C[C@@H]1CCNC1=O)C(O)S(=O)(=O)O (some centres not stated) | > 100000

molecular target: Replicase polyprotein 1ab (Middle East respiratory syndrome-related coronavirus (isolate UnitedKingdom/H123990006/2012) (Betacoronavirus England 1) (Humancoronavirus EMC), UniProt K9N7C7); assay: Inhibition of Middle East respiratory syndrome-related coronavirus 3CL protease using Dabcyl-KTSAVLQ/SGFRKME-Edans as substrate incubated for 30 mins followed by substrate addition measured after 1 hr by FRET assay; conditions: not given; in short: as §1
Sequence (K9N7C7 3248-3553 limits assumed): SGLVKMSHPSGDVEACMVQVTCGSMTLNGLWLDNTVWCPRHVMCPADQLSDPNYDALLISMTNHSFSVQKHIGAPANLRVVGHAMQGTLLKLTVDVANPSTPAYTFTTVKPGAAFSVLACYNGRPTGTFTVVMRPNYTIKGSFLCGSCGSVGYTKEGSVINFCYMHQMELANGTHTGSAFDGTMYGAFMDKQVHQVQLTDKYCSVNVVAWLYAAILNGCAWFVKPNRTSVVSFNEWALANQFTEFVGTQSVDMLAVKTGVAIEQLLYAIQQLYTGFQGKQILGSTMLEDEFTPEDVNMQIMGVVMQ

Structure (SMILES) | IC50 [nM]
CC(C)C[C@H](NC(=O)OC1(Cc2ccccc2)CCN(C(=O)OC(C)(C)C)CC1)C(=O)N[C@H](C=O)C[C@@H]1CCNC1=O | 800
CC(C)C[C@H](NC(=O)OC1(Cc2ccccc2)CCN(C(=O)OC(C)(C)C)CC1)C(=O)N[C@@H](C[C@@H]1CCNC1=O)C(O)S(=O)(=O)O (some centres not stated) | 700
CCOC(=O)N1CCC(OC(=O)N[C@@H](CC(C)C)C(=O)N[C@@H](C[C@@H]2CCNC2=O)C(O)S(=O)(=O)O)CC1 (some centres not stated) | 500
CC(C)C[C@H](NC(=O)OC1CCN(C(=O)OC(C)(C)C)CC1)C(=O)N[C@@H](C[C@@H]1CCNC1=O)C(O)S(=O)(=O)O (some centres not stated) | 400
CC(C)C[C@H](NC(=O)OC1(Cc2ccccc2)CCN(S(C)(=O)=O)CC1)C(=O)N[C@@H](C[C@@H]1CCNC1=O)C(O)S(=O)(=O)O (some centres not stated) | 900
CC(C)C[C@H](NC(=O)OC1CCN(S(C)(=O)=O)CC1)C(=O)N[C@H](C=O)C[C@@H]1CCNC1=O | 700
CCC1(OC(=O)N[C@@H](CC(C)C)C(=O)N[C@H](C=O)C[C@@H]2CCNC2=O)CCN(C(=O)OC(C)(C)C)CC1 | 6100
CC(C)C[C@H](NC(=O)OC1CCN(S(C)(=O)=O)CC1)C(=O)N[C@@H](C[C@@H]1CCNC1=O)C(O)S(=O)(=O)O (some centres not stated) | 600
CC(C)C[C@H](NC(=O)OC1CCN(C(=O)OC(C)(C)C)CC1)C(=O)N[C@H](C=O)C[C@@H]1CCNC1=O | 600
CC(C)C[C@H](NC(=O)OC1(Cc2ccccc2)CCN(S(C)(=O)=O)CC1)C(=O)N[C@H](C=O)C[C@@H]1CCNC1=O | 700
CCC1(OC(=O)N[C@@H](CC(C)C)C(=O)N[C@@H](C[C@@H]2CCNC2=O)C(O)S(=O)(=O)O)CCN(C(=O)OC(C)(C)C)CC1 (some centres not stated) | 7500
CCOC(=O)N1CCC(OC(=O)N[C@@H](CC(C)C)C(=O)N[C@H](C=O)C[C@@H]2CCNC2=O)CC1 | 600

test system: not listed separately; assay: Selectivity index, ratio of CC50 for African green monkey Vero81 cells to IC50 for Middle East respiratory syndrome-related coronavirus; type: toxicity; conditions: read-out: Ratio CC50/IC50

Structure (SMILES) | selectivity ratio
CC(C)C[C@H](NC(=O)OC1CCN(C(=O)OC(C)(C)C)CC1)C(=O)N[C@@H](C[C@@H]1CCNC1=O)C(O)S(=O)(=O)O (some centres not stated) | > 250

test system: not listed separately; assay: Cytotoxicity against cat CRFK cells assessed as reduction in cell viability after 72 hrs by CytoTox 96 nonradioactive cytotoxicity assay; type: cell-based, Felis catus; conditions: not given; in short: as §2

Structure (SMILES) | CC50 at 72 h [nM]
CC(C)C[C@H](NC(=O)OC1(Cc2ccccc2)CCN(C(=O)OC(C)(C)C)CC1)C(=O)N[C@@H](C[C@@H]1CCNC1=O)C(O)S(=O)(=O)O (some centres not stated) | > 100000
CC(C)C[C@H](NC(=O)OC1CCN(C(=O)OC(C)(C)C)CC1)C(=O)N[C@@H](C[C@@H]1CCNC1=O)C(O)S(=O)(=O)O (some centres not stated) | > 100000

test system: not listed separately; assay: Cytotoxicity against African green monkey Vero81 cells assessed as reduction in cell viability after 72 hrs by CytoTox 96 nonradioactive cytotoxicity assay; type: cell-based; conditions: chlorocebus sabaeus; in short: as §2

Structure (SMILES) | CC50 at 72 h [nM]
CC(C)C[C@H](NC(=O)OC1(Cc2ccccc2)CCN(C(=O)OC(C)(C)C)CC1)C(=O)N[C@@H](C[C@@H]1CCNC1=O)C(O)S(=O)(=O)O (some centres not stated) | > 100000
CC(C)C[C@H](NC(=O)OC1CCN(C(=O)OC(C)(C)C)CC1)C(=O)N[C@@H](C[C@@H]1CCNC1=O)C(O)S(=O)(=O)O (some centres not stated) | > 100000
